GPR7 antagonist = blocks human GPR7 receptor signaling. actives 1.1% (n = 290,000). GPR7-expressing cells, fluorescence antagonist assay. AID 1861. P48145. inhibition, % at 4.4 µM; in the data active = inhibition above about 16%, passing the limit was not always enough;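 note: cells stimulated with the agonist NPW; 0% = agonist with vehicle and 100% = vehicle without agonist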
CHO parental Ca = signal in parental CHO cells, OX1R antagonist counter-screen; actives 0.63% (n = 330,000); parental CHO-K1, ATP-induced calcium, Fluo-8 fluorescence; inhibition, % at 5.6 µM; AID 463079;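 active = inhibition above that plate's mean sample inhibition plus 3 SD, cut at about 26% in these data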;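 note: 0% = ATP-challenged DMSO wells and 100% = DMSO wells without ATP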
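Material – parental CHO cells · Reagent – ATP stimulus · Compound – single nominal dose of 5.6 µM per compound · Detection – Fluo-8 fluorescence · Read-out basis – percent inhibition of calcium signal · Controls – ATP-challenged DMSO wells low, unchallenged DMSO wells high · Repeats – no replicates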
OX1R antag-1 = antagonists of human orexin 1 receptor (OX1R) | O43613 | OX1R-expressing cells, FRET antagonist read-out | inhibition, % at 6.6 µM | actives 1.8% (n = 330,000) | AID 485270; in the data active = inhibition mostly above about 38%, no sharp cut-off; inactive = mostly below about 40%;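 note: 0% = agonist challenge alone and 100% = reference antagonist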
OX1R antag-2 = human HCRTR1 antagonism; CHO/OX1R cells, Fluo-8 calcium fluorescence, orexin A; actives 0.43% (n = 330,000); inhibition, % at 5 µM; O43613;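 active = inhibition above its plate's threshold, mean inhibition of all tested compounds on the plate plus 3 SD, cut at about 37% in these data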;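 note: 0% = orexin A challenge wells and 100% = SB-334867-A antagonist wells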
TAAR1 agonist = human TAAR1 agonism. Q96RJ0. CHO RD-HGA16 TAAR1, Fluo-8 calcium fluorescence; vehicle wells 0%, saturating PEA agonist 100%. activation, % at 3 µM. actives 0.99% (n = 360,000). AID 624467;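 active = activation above the mean activation of all test compounds in the run plus 3 SD, cut at about 38% in these data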
Target sequence (Q96RJ0 whole entry, looked up): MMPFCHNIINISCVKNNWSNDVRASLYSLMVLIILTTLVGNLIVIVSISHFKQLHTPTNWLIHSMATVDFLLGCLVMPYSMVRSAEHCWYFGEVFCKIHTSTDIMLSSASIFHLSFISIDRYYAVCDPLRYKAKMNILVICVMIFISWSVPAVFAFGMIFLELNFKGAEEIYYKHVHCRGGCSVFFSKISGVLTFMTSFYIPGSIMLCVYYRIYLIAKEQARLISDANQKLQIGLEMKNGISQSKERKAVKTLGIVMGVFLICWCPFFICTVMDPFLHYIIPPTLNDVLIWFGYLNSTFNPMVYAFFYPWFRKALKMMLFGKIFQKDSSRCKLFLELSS
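Test system: RD-HGA16 (CHO) cells co-expressing Gα16 and hTAAR1; dosing: one-point dosing at 3 µM (nominal); timing: 17-24 h seeding, 75 min 37 °C dye, 30 min RT; signal: kinetic Fluo-8 calcium fluorescence; read-out basis: % activation relative to PEA EC100 response; controls: DMSO and PEA EC100; replicates: n 1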
TAAR1 antagonist = human TAAR1 antagonism; CHO RD-HGA16 TAAR1, Fluo-8 calcium fluorescence, antagonist; actives 1.5% (n = 360,000); inhibition, % at 3 µM; Q96RJ0; AID 624466;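 active = inhibition above a per-plate cutoff, the mean inhibition of test compounds on that plate plus 3 SD, cut at about 49% in these data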;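 note: 0% = DMSO plus EC80 beta-PEA response and 100% = DMSO alone without agonist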
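System: RD-HGA16 CHO cells with stable hTAAR1 and Gα16 | Probe or stimulus: EC80 β-phenethylamine stimulus | Dosing: 3 µM, single point | Times: Dye loading 75 min at 37 °C, then 30 min room temperature | Measured by: Fluo-8 calcium-sensitive fluorescence | Read-out basis: % inhibition of agonist calcium response | Replicates: n of 1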
The depositor's hits bear a star; . = not tested or not shown; ! = not active in a repeat. Most compounds without a hit are left out; they make up all but 4.6% or so of the library.

SMILES	GPR7 antagonist	CHO parental Ca	OX1R antag-1	OX1R antag-2	TAAR1 agonist	TAAR1 antagonist
C=CCN1C[C@H](C)N(C(c2ccc(C(=O)N(CC)CC)cc2)c2cccc(OC)c2)CC1C (stereo partly drawn)	.	.	.	.	3	-14
COC1=CC(=O)[C@]2(C=C1OC)OC[C@@H]1Oc3c(ccc4c3C=CC(C)(C)O4)C(=O)[C@@H]12	.	62*	33	60*	10	22
Nc1ccc2ccc3cccc[n+]3c2c1	1	37*	36	12	40*	8
C=CC1C[N+]2(C)CCC1CC2C(O)c1ccnc2ccccc12 (stereo not drawn)	.	.	.	.	1	15
O=c1[nH]c2ccccc2n1C1CCN(C(c2ccccc2)c2nnnn2-c2ccc3c(c2)OCCO3)CC1 (stereo not drawn)	.	.	.	.	22	62*
COC(=O)[C@@H]1[C@@H](C(=O)OC)C2(c3ccccc3-c3ccccc32)N(c2ccc(Cl)cc2)N1C#N	16*	-15	12	-23	10	15
CCN(CC)S(=O)(=O)c1ccc(C(=O)NC2CN3CCC2CC3)cc1 (stereo not drawn)	-15	8	-5	-7	8	-20
COc1cccc(N=Nc2c(O)[nH]c(=S)[nH]c2=O)c1	-9	-1	69*	-9	-2	-14
C=C1C(O)[C@@H]2O[C@]3(CC[C@H](/C=C/C(C)[C@@H]4CC(C)=CC5(O[C@H](C[C@@](C)(O)C(=O)O)CCC5O)O4)O3)CC[C@H]2O[C@@H]1C(O)CC(C)[C@H]1OC2(CCCCO2)CCC1C (stereo partly drawn)	.	-10	50*	34	.	.
O=c1[nH]c(=S)[nH]c(O)c1N=Nc1cc(S(=O)(=O)Nc2ccc(Cl)cc2)ccc1Cl	.	-8	-1	-13	3	-15
CC(=O)Nc1ccc(S(=O)(=O)N2Cc3ccccc3-n3nncc3C2)cc1	.	.	.	.	1	-2
Cc1cc(N2CCNC[C@H]2C)ccc1N1CCN[C@H](C)C1	.	.	.	.	1	-25
Cc1ccc(-c2cc(-c3ccc(C)cc3)[n+](-c3ccccc3)c(-c3ccc(C)cc3)c2)cc1	.	71*	39	91*	.	.
C/C(=N\NC(N)=O)c1c(O)n(C)c(=O)n(C)c1=O	-15	35*	14	-10	3	-2
CCOC(=O)C(c1c(O)c2ccccc2oc1=O)c1c(O)c2ccccc2oc1=O	.	.	.	.	0	-14
CC(C)N1CC=C(c2c[nH]c3ccccc23)CC1	-2	-20	27	-21	38*	-10
Cc1cccc(C)c1-n1nnnc1C(C1CC1)N1CCC2(CC1)C(=O)NCN2c1ccccc1 (stereo not drawn)	.	.	.	.	11	50*
COC(=O)[C@@H]1N=C(c2ccc(OC)cc2)O[C@]12C(=O)N(C)c1cccc(Cl)c12	.	.	.	.	8	-15
CN1Cc2cnnn2-c2ccccc2C1c1ccccc1 (stereo not drawn)	.	.	.	.	1	20
Cn1ncnc2c(=O)n(C)c(=O)nc1-2	.	-17	103*	8	.	.
CNC(=O)Oc1ccccc1C1CCCCC1	.	.	.	.	0	-26
Cc1cccc(C)c1-n1nnnc1C(c1ccccc1OC(F)(F)F)N1CCC(n2c(=O)[nH]c3ccccc32)CC1 (stereo not drawn)	.	.	.	.	4	-29
COC(=O)C1=C(c2cccc(OC)c2OC)C[C@@H]2CC[C@H]1N2C(=O)N1CCC(C)CC1	.	-13	32	-2	4	-7
N=C(N)c1c(O)n(C2CCCCC2)c(=O)n(C2CCCCC2)c1=O	-27	61*	15	26	46*	18
CC[N+](C)(CC)CCCCOc1ccc2c(c1)C(=O)c1cc(OCCCC[N+](C)(CC)CC)ccc1-2	-13	-16	71*	-1	1	-24
SMILES	GPR7 antagonist	CHO parental Ca	OX1R antag-1	OX1R antag-2	TAAR1 agonist	TAAR1 antagonist
COC1C(OC(=O)c2ccc(C)[nH]2)C(O)C(Oc2ccc3c(O)c(NC(=O)c4ccc(O)c(CC=C(C)C)c4)c(=O)oc3c2Cl)OC1(C)C (stereo not drawn)	14	32*	11	36	-2	12
Cn1nc(-c2ccc(OCC(=O)N3CCN(Cc4ccccc4)CC3)cc2)c2ccccc2c1=O	-2	36*!	23	9	14	32
C[C@]12CCC3C(CC[C@H]4C[C@H](O)CC[C@]34C)C1C[C@@H](O)[C@@H]2O (stereo partly drawn)	.	-7	15	7	3	-5
CCOC(=O)c1cnc(SCc2ccc(Cl)c(Cl)c2)nc1N1CC1	.	.	.	.	3	3
Cc1ccc(-c2cc(-c3ccccc3)cc(-c3ccccc3)[n+]2-c2ccccc2)cc1	.	74*	19	71*	34	104*
CC[C@H]1c2ccccc2[C@@H]2CC[C@H]1N2c1ccccc1	.	.	.	.	0	3
C/C=C(\C)C(=O)OC1C(C)=C2C(C1OC(=O)CCCCC)C(C)(OC(C)=O)CC(OC(=O)CCC)C1(O)C2OC(=O)C1(C)O (stereo not drawn)	.	101*	2	101*	.	.
COc1ccc(C(=O)C2CN(C)CC2c2ccc(Cl)cc2)cc1 (stereo not drawn)	4	-21	12	-26	12	-7
O=c1[nH]c(O)c(N=Nc2ccc3c(c2)OCCO3)c(=O)[nH]1	-8	-4	64*	-10	8	7
C1=C(c2c[nH]c3ccccc23)CCNC1	-6	-5	26	-14	10	5
CCOC(=O)[C@]12Cc3cc4ccccc4cc3[C@H]1N(Cc1ccccc1)C(=O)c1ccccc12	.	.	.	.	0	-29
CC(C)Sc1nnc([C@@H](N)Cc2c[nH]c3ccccc23)o1	-1	-9	40*	6	1	13
O=[N+]([O-])c1ccc(N2CCOCC2)c2cccnc12	-12	-2	71*	16	2	-10
C=CCN1CC[C@]23c4c5ccc(O)c4OC2C(=O)CC[C@@]3(O)[C@H]1C5 (stereo partly drawn)	.	.	.	.	1	-8
O=c1[nH]c(=S)[nH]c(O)c1N=Nc1ccc2c(c1)OCO2	14	6	75*	-6	2	2
COC(=O)C1=C(c2cccc(C#N)c2)C[C@@H]2CC[C@H]1N2C(=O)NCCOc1ccc(OC)cc1	.	-2	7	-26	7	8
Cc1c(N=Nc2c(O)n(C)c(=O)n(C)c2=O)c(=O)n(-c2ccccc2)n1C	-3	-4	64*	-14	0	-6
COC(=O)C1=C(c2ccccc2OCc2ccccc2)C[C@@H]2CC[C@H]1N2C(=O)NCc1ccc(C(F)(F)F)cc1	.	-34	10	-4	2	33
Nc1c(Br)cc([N+](=O)[O-])cc1[N+](=O)[O-]	.	-7	36*	-19	-1	18

From PubChem BioAssay
